In ChEMBL document CHEMBL1149260, “Synthesis of tropeines and allosteric modulation of ionotropic glycine receptors” (J Med Chem, 2004):
pIC50: −log10 of the molar value.

What was measured:
[1] = target: Serotonin 3 (5-HT3) receptor (Rattus norvegicus) (UniProt P35563+Q9JJ16); assay: Selectivity for glycine receptor measured as KA over 5HT3 receptor measured as IC50 in Wistar rat synaptosomal membranes; type: cell membranes
[2] = target: T1, Serotonin 3 (5-HT3) receptor (Rattus norvegicus, UniProt P35563+Q9JJ16); assay: Displacement of [3H]granisetron from 5HT3 receptor in Wistar rat cerebral cortex synaptosomal membranes; type: cell membranes, Membrane
T1 sequence (P35563 whole entry): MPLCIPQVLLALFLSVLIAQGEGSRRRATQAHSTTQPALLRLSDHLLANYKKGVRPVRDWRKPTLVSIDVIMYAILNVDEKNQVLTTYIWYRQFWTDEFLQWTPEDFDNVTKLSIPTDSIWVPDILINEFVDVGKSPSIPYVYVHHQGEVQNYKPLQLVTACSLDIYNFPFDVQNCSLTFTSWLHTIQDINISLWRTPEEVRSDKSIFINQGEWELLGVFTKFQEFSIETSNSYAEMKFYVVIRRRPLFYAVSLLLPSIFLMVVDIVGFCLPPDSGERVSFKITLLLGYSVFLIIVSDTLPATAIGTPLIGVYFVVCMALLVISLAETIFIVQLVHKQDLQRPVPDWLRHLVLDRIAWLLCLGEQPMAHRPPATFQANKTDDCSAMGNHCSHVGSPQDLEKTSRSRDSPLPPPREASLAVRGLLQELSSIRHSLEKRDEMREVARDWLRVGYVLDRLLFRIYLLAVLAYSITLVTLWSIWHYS
T1 sequence (Q9JJ16 whole entry): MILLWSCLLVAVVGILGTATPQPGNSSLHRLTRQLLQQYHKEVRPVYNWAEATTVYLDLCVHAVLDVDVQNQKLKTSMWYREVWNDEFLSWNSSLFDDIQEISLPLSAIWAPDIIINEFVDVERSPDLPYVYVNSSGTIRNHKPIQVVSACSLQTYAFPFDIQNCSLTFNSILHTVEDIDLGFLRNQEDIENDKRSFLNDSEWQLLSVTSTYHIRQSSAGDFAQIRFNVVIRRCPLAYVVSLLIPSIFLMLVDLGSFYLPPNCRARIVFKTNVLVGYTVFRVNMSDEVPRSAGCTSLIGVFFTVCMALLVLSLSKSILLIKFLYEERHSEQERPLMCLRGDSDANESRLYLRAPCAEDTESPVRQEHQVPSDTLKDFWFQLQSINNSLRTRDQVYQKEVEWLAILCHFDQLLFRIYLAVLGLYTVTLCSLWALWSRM
Summary of the method: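 Male Wistar rat cerebral cortex plus hippocampus synaptosomal membranes, in 10 mM HEPES with 140 mM NaCl (pH 7.5). Incubated with 0.3 nM [3H]granisetron and varied tropeine concentrations for 2.5 h on ice. Nonspecific binding defined with 10 µM granisetron. Duplicate aliquots filtered on PEI-presoaked GF/B filters. Displacement curves fitted with variable slopes; 3-6 experiments.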

Rattus norvegicus = organism: Rattus norvegicus; assay: Displacement of [3H]strychnine from glycine receptor in Wistar rat spinal cord synaptosomal membranes; type: cell membranes; conditions: Membrane

Row | Structure (SMILES) | Selectivity ratio [1] | pIC50 [2] | -Log KA (Rattus norvegicus)
1 | CN1[C@@H]2CC[C@H]1C[C@H](OC(=O)c1ccc([N+](=O)[O-])cc1)C2 | 0.2 | 5.98 | 5.29
2 | CN1[C@@H]2CC[C@H]1C[C@H](OC(=O)c1cccc(Cl)c1)C2 | 0.15 | 7.17 | 6.31
3 | COc1cccc(C(=O)O[C@@H]2C[C@H]3CC[C@@H](C2)N3C)c1 | 0.87 | 7.15 | 7.08
4 | Nc1cccc(C(=O)O[C@@H]2C[C@H]3CC[C@@H](C2)N3)c1 | 10.3 | 6.24 | 7.23
5 | O=C(O[C@H]1C[C@H]2CC[C@@H](C1)N2)c1ccccc1 (stereo in doubt; 4a) [listing 1 of 2 here] | 161 | – | 7.98
6 | CN1[C@@H]2CC[C@H]1C[C@@H](OC(=O)c1cc(Cl)cc(Cl)c1)C2 | – | – | 5.99
7 | CN1[C@@H]2CC[C@H]1C[C@@H](NC(=O)c1cc(Cl)cc3c1OC(C)(C)C3)C2 | – | – | 6.57
8 | O=C(O[C@H]1C[C@H]2CC[C@@H](C1)N2)c1ccccc1 (stereo in doubt; 8) [listing 1 of 2 here] | – | 6.00 | –
9 | CN1[C@@H]2CC[C@H]1C[C@H](OC(=O)c1cccc([N+](=O)[O-])c1)C2 | – | – | 5.84
10 | COc1cccc(C(=O)O[C@@H]2C[C@H]3CC[C@@H](C2)N3)c1 | 33.5 | 6.58 | 8.11
11 | CN1[C@@H]2CC[C@H]1C[C@H](OC(=O)c1ccccc1)C2 (stereo in doubt; 2a) [listing 1 of 2 here] | 0.78 | – | 6.39
12 | CC1(C)Cc2cc(Cl)cc(C(=O)O[C@H]3C[C@H]4CC[C@@H](C3)N4)c2O1 | 3.37 | 7.25 | 7.74
13 | CN1[C@@H]2CC[C@H]1C[C@H](OC(=O)c1ccccc1)C2 (stereo in doubt; 7) [listing 1 of 2 here] | – | 6.30 | –
14 | O=C(O[C@H]1C[C@H]2CC[C@@H](C1)N2)c1ccccc1 (stereo in doubt; 8) [listing 2 of 2 here] | 0.98 | – | 5.96
15 | CN1[C@@H]2CC[C@H]1C[C@H](NC(=O)c1ccccc1)C2 | – | – | 4.8
16 | O=C(O[C@H]1C[C@H]2CC[C@@H](C1)N2)c1ccccc1 (stereo in doubt; 4a) [listing 2 of 2 here] | – | 5.81 | –
17 | CN1[C@@H]2CC[C@H]1C[C@H](OC(=O)c1ccc(C(C)(C)C)cc1)C2 | – | – | 4.53
18 | CN1[C@@H]2CC[C@H]1C[C@H](OC(=O)c1ccccc1)C2 (stereo in doubt; 7) [listing 2 of 2 here] | 0.3 | – | 5.77
19 | CCc1ccc(C(=O)O[C@@H]2C[C@H]3CC[C@@H](C2)N3C)cc1 | 0.04 | 6.74 | 5.34
20 | CCN1[C@@H]2CC[C@H]1C[C@@H](OC(=O)c1ccccc1)C2 | 0.98 | 6.14 | 6.14
21 | O=C(O[C@@H]1C[C@H]2CC[C@@H](C1)N2)c1cccc(Cl)c1 | 33.7 | 6.16 | 7.65
22 | CN1[C@@H]2CC[C@H]1C[C@@H](OC(=O)c1cc(Cl)cc3c1OC(C)(C)C3)C2 | 0.03 | 8.14 | 6.63
23 | COc1cc(C(=O)O[C@@H]2C[C@H]3CC[C@@H](C2)N3C)cc(OC)c1OC | 0.23 | 6.64 | 5.97
24 | CN1[C@@H]2CC[C@H]1C[C@H](OC(=O)c1ccccc1)C2 (stereo in doubt; 2a) [listing 2 of 2 here] | – | 6.53 | –
